Test results: article PMC11978860 (Nature Communications, 2025)

How the values were obtained:
Assay type in all cases: in vivo, Drosophila melanogaster
[1] = tested on: Tip60-RNAi knockdown Drosophila larvae; settings: oral in food; for Performance in rescuing locomotor defects (in words): compared to CTB
[2] = tested on: AD-associated APP Drosophila third-instar larvae; assay: Larval locomotor assay in AD-associated APP model
In short: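 elavC155-Gal4/UAS-APP larvae (w1118 background), with parental crosses set on food containing the test compound in DMSO (final DMSO ≤0.01%) or DMSO alone, so larvae feed from hatching. Wandering third instars of either sex are rinsed in distilled water, placed on 2.5% agar over a 0.5 cm grid, and acclimated 1 min. Read-outs are speed (mm/s, video tracking) and head line crossings in 30 s. Analysis is one-way ANOVA with Dunnett's test.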

[3] = tested on: Tip60-RNAi-2 Drosophila larvae; assay: Larval locomotor assay in second Tip60-RNAi line; settings: 100 uM, line crossing in 30 seconds
In short: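 elavC155-Gal4 × UAS-Tip60 RNAi-2 progeny (w1118 background) are reared from hatching on food containing the test compound in DMSO (final DMSO ≤0.01%) or vehicle. Wandering third-instar larvae are rinsed and placed on a 2.5% agar plate over a 0.5 cm × 0.5 cm grid. After 1 min acclimation, head line crossings are counted over 30 s. Analysis is one-way ANOVA with Dunnett's comparisons.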

Row | Compound | Performance in rescuing locomotor defects (in words) [1] | also measured
1 | CNC(=O)NC(=O)COc1ccccc1C(=O)Nc1ccc(Cl)c(C(F)(F)F)c1 [C8, N-[4-Chloro-3-(trifluoromethyl)phenyl]-2-{2-[(methylcarbamoyl)amino]-2-oxoethoxy}benzamide] | highest performers | 
2 | O=C(Nc1ccc(Cl)c(C(F)(F)F)c1)c1ccccc1OCC(=O)C1CCOCC1 [C7, N-[4-Chloro-3-(trifluoromethyl)phenyl]-2-[2-oxo-2-(tetrahydro-2H-pyran-4-yl)ethoxy]benzamide] | low-performing | 
3 | CCOc1ccccc1C(=O)Nc1ccc(Cl)c(C(F)(F)F)c1 [CTB, N-[4-chloro-3-(trifluoromethyl)phenyl]-2-ethoxybenzamide, reference compound] |  | Rescue of locomotor ability (in words) ([1]; 10 to 100 μM): significant rescue
4 | CCOCCC(O)COc1ccccc1C(=O)Nc1ccc(Cl)c(C(F)(F)F)c1 (stereo not shown) [C5, N-[4-Chloro-3-(trifluoromethyl)phenyl]-2-(4-ethoxy-2-hydroxybutoxy)benzamide] | highest performers | 
5 | Cn1cc(C(=O)COc2ccccc2C(=O)Nc2ccc(Cl)c(C(F)(F)F)c2)cn1 [C1, N-[4-chloro-3-(trifluoromethyl)phenyl]-2-[2-(1-methyl-1H-pyrazol-4-yl)-2-oxoethoxy]benzamide] | low-performing | 
6 | O=C(Nc1ccc(Cl)c(C(F)(F)F)c1)c1ccccc1OCC(=O)N1CCNC1=O [C4, N-[4-Chloro-3-(trifluoromethyl)phenyl]-2-[2-oxo-2-(2-oxo-1-imidazolidinyl)ethoxy]benzamide] | no effect | 
7 | CC(C)CNC(=O)COc1ccccc1C(=O)Nc1ccc(Cl)c(C(F)(F)F)c1 [C6, N-[4-Chloro-3-(trifluoromethyl)phenyl]-2-[2-(isobutylamino)-2-oxoethoxy]benzamide] | low-performing | 
8 | COC(=O)CNC(=O)COc1ccccc1C(=O)Nc1ccc(Cl)c(C(F)(F)F)c1 [C9, Methyl N-[(2-{[4-chloro-3-(trifluoromethyl)phenyl]carbamoyl}phenoxy)acetyl]glycinate] | low-performing | 
9 | O=C(COc1ccccc1C(=O)Nc1ccc(Cl)c(C(F)(F)F)c1)NCC1CC1 [C10, N-[4-Chloro-3-(trifluoromethyl)phenyl]-2-{2-[(cyclopropylmethyl)amino]-2-oxoethoxy}benzamide] | low-performing | 
10 | COC(=O)CCC(=O)COc1ccccc1C(=O)Nc1ccc(Cl)c(C(F)(F)F)c1 [C2, Methyl 5-(2-{[4-chloro-3-(trifluoromethyl)phenyl]carbamoyl}phenoxy)-4-oxopentanoate] | highest performers | Sustained effects to complete the assay and reach the wall (in words) [2]: sustained effects; Concentration significantly rescuing larval locomotor ability ([2]; oral in food): ≥ 50 µM; Rescue of locomotor deficits (in words) [3]: rescued locomotor deficits
